Source: paper PMC8324497 (Cell Reports Medicine, 2021)

Key:
Daudi = experiment: Cell viability MTS assay; format: cell-based; details: Homo sapiens, read-out: IC50 mean values
Method in brief: (§1)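 Lymphoma suspension lines were grown in RPMI 1640 with 10–20% heat-inactivated FBS, 1% L-glutamine and penicillin-streptomycin at 37°C, 5% CO2. Cells were plated at 25,000/100 μL (96-well) or 250,000/mL (24-well) with DMSO 0.1% vehicle or rising compound concentrations for 24–72 h. MTS reagent was added at 1:5 and absorbance read at 490 nm. IC50 was taken from three independent experiments (mean ± SD).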

786-O = experiment: Cell proliferation assay; format: cell-based; details: Homo sapiens, 786-0, 72 h
Method in brief: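 Adherent solid-tumour cells were seeded at 5,000 cells/well and allowed to attach for 16–24 h at 37°C, 5% CO2. They were exposed to the test compound at 0.0005–10 μM (3-fold serial dilutions) for 72 h. Alamar Blue was added (1X final) for 1–3 h and fluorescence read at 540 nm excitation, 590 nm emission. IC50 came from a sigmoidal variable-slope fit.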

L-428 = experiment: Cell viability MTS assay; format: cell-based; details: Homo sapiens, L-428, read-out: IC50 mean values
Method in brief: as §1

SU-DHL-8 = experiment: Cell viability MTS assay; format: cell-based; details: Homo sapiens, SU-DHL-8, read-out: IC50 mean values
Method in brief: as §1

[1] = test system: advanced solid tumors harboring BRAF and KRAS, HRAS, and NRAS mutations; details: phase I, early results, cited from earlier work
CA46 = experiment: Cell viability MTS assay; format: cell-based; details: Homo sapiens, CA46, read-out: IC50 mean values
Method in brief: as §1

IC50 (Daudi): > 10 µM
IC50 (786-O): > 10 µM
IC50 (SU-DHL-8): 2.4 µM
SMILES: Cc1cnc(NC2CCOCC2)nc1-n1cnc(C(=O)NC(CN)c2cc(F)cc(Cl)c2)c1 (stereo not shown) [ASN007, N-(2-amino-1-(3-chloro-5-fluorophenyl)ethyl)-1-(5-methyl-2-((tetrahydro-2H-pyran-4-yl)amino)pyrimidin-4-yl)-1H-imidazole-4-carboxamide]
IC50 (L-428): > 10 µM
duration of clinical activity ([1]; lasting up): > 12 months
tolerability [1]: well tolerated
IC50 (CA46): > 10 µM
